# Results gathered from unrelated publications.
# Protocols differ between the studies behind these lines. pIC50: −log10 of the molar value.
# IRAK4: Interleukin-1 receptor-associated kinase 4 (IRAK4, Homo sapiens, UniProt Q9NWZ3)
# CYP2D6: Cytochrome P450 2D6 (CYP2D6, Homo sapiens, UniProt P10635)
# P2RY14: P2Y purinoceptor 14 (P2RY14, Homo sapiens, UniProt Q15391)
Compound,target,test,system,setting,pIC50
CS(=O)(=NC#N)c1ccccc1Nc1nc(Nc2ccnc(CO)c2)ncc1Cl (stereo not shown),IRAK4,"enzyme activity, inhibitor, radiometric",,,7.54
C=CCn1c(=O)c2cnc(Nc3ccc(N4CCN(C)CC4)cc3)nc2n1-c1ccc2c(n1)[C@@](O)(CC)CC2,CYP2D6,"enzyme activity, inhibitor",,,4.30
CC(C)(C)NS(=O)(=O)c1cccc(C(=O)N2CC3(CCC4(CC4)CC3)c3cc(NS(C)(=O)=O)ccc32)c1,"Kinesin-like protein KIF11 (KIF11, Homo sapiens, UniProt P52732)","ATPase activity, inhibitor",,,< 4.00
CN(C)C(=O)c1cc2cnc(Nc3ccc(-c4ccc5c(=O)cc(N6CCOCC6)oc5c4)cc3)nc2n1C1CCCC1,CYP2D6,"enzyme activity, inhibitor, fluorescence",,pH 8,5.37
O=C(O)c1cc(-c2ccc(-c3ccc(Cl)s3)cc2)c2ccc(-c3ccc(C(F)(F)F)cc3)cc2c1,P2RY14,"ligand displacement in cells, flow cytometry",,,5.69
C#Cc1cnc(Nc2ccc(CO)nc2)nc1Nc1ccccc1S(C)(=O)=NC#N (stereo not shown),IRAK4,"enzyme activity, inhibitor, radiometric",,,8.40
O=C(N[C@@H](Cc1c[nH]c2ccccc12)C(=O)O)c1ccco1,P2RY14,"cAMP, antagonist",,,7.63
OCc1ccc(Nc2ncc(Cl)c(Nc3ccccc3-c3ncc[nH]3)n2)cc1,IRAK4,"enzyme activity, inhibitor, radiometric",,,7.07
NCC(=O)O,"ltaE (Escherichia coli, UniProt P75823)","enzyme activity, inhibitor",,,2.72
O=C(O)c1cc(-c2ccc(-c3c[nH]nn3)cc2)c2ccc(-c3ccc(C(F)(F)F)cc3)cc2c1,P2RY14,"ligand displacement in cells, flow cytometry",,,8.43
Cc1ccc(OCC(=O)N[C@@H](Cc2c[nH]c3ccccc23)C(=O)OC(C)C)cc1,CYP2D6,"enzyme activity, inhibitor","human, liver microsomes",30 min,4.56
c1c(N2CCCC2)nc(N2CCCC2)nc1N1CCNCC1,"Caspase-1 (CASP1, Homo sapiens, UniProt P29466)","enzyme activity, inhibitor",,with preincubation,6.63
c1coc(-c2n[nH]cc2-c2ccnc3ccccc23)c1,"TGF-beta receptor type-1 (TGFBR1, Homo sapiens, UniProt P36897)","enzyme activity, inhibitor, radiometric",,,5.96
COc1ccc(OCC(=O)N[C@@H](Cc2c[nH]c3ccccc23)C(=O)OC(C)C)cc1,P2RY14,"cAMP, antagonist",,,7.81
OCc1ccc(Nc2ncc(Cl)c(Nc3ccccc3-c3nccs3)n2)cc1,IRAK4,"enzyme activity, inhibitor, radiometric",,,7.58
O=C(NO)c1ccc(Cn2cnc3c(Nc4ccc(Cl)cc4)ncnc32)cc1,"Histone deacetylase 3 (HDAC3, Homo sapiens, UniProt O15379)","enzyme activity, inhibitor, fluorescence",,,7.82
CC(C)OC(=O)[C@H](Cc1c[nH]c2ccccc12)NC(=O)COc1ccccc1,P2RY14,"cAMP, antagonist",,,8.36
CNC(=O)c1ccccc1Nc1nc(Nc2ccc(CC(F)F)cc2)ncc1Cl,IRAK4,"enzyme activity, inhibitor, radiometric",,,7.13
Cn1ccc(-c2ccc(-c3cc(C(=O)O)cc4cc(-c5ccc(C(F)(F)F)cc5)ccc34)cc2)n1,P2RY14,"ligand displacement in cells, flow cytometry",,,7.45
CNS(=O)(=O)c1ccccc1Nc1nc(Nc2ccc(CO)nc2)ncc1Cl,IRAK4,"enzyme activity, inhibitor, radiometric",,,7.90
CC(C)OC(=O)[C@H](Cc1c[nH]c2ccccc12)NC(=O)c1ccc2nccnc2c1,P2RY14,"cAMP, antagonist",,,8.01
O=C(O)c1cc(-c2ccc(-n3nncc3CCOP(=O)(O)O)cc2)c2ccc(-c3ccc(C(F)(F)F)cc3)cc2c1,P2RY14,"ligand displacement in cells, flow cytometry",,,6.80
CNC(=O)c1ccccc1Nc1nc(Nc2ccc(CO)cc2)ncc1C1CC1,IRAK4,"enzyme activity, inhibitor, radiometric",,,8.52
O=C(O)c1cc(-c2ccc(-n3cc(CCOP(=O)(O)O)nn3)cc2)c2ccc(-c3ccc(C(F)(F)F)cc3)cc2c1,P2RY14,"ligand displacement in cells, flow cytometry",,,5.87
CNC(=O)c1ccccc1Nc1nc(Nc2ccc(CO)cc2)ncc1C#N,IRAK4,"enzyme activity, inhibitor, radiometric",,,6.97
